Experimental data: ChEMBL document CHEMBL4229372, “Synthesis and anti-mitotic activity of 2,4- or 2,6-disubstituted- and 2,4,6-trisubstituted-2H-pyrazolo[4,3-c]pyridines” (2018)
Active and inactive are the calls of the source. The rule behind the calls is not given here.

Experiments:
[1] = molecular target: Serine/threonine-protein kinase Nek4 (Homo sapiens) (UniProt P51957); assay: Inhibition of NEK4 (unknown origin)
MCF7 [2] = assay: Induction of apoptosis in human MCF7 cells assessed as increase in PARP1 cleavage after 24 hrs by Immunoblotting; assay type: functional, cell-based
Procedure, shortened: (§1)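 Cells treated 24 h with a range of doses, with 1 μM doxorubicin as control. Cells were harvested into Laemmli buffer, run on SDS-PAGE and blotted to nitrocellulose. Membranes were probed overnight with primary antibodies (PARP, Ser139-phospho-H2AX, Bcl-2, β-actin loading control), then peroxidase secondaries, with ECL detection on a CCD imager.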

MCF7 [3] = assay: Induction of apoptosis in human MCF7 cells assessed as increase in gammaH2AX level at 1.25 to 20 uM after 24 hrs by immunoblotting; assay type: functional, cell-based; procedure, shortened: as §1
[4] = molecular target: T1, Aurora kinase A (Homo sapiens) (UniProt O14965); assay: Inhibition of Aurora A (unknown origin)
T1 sequence (whole entry): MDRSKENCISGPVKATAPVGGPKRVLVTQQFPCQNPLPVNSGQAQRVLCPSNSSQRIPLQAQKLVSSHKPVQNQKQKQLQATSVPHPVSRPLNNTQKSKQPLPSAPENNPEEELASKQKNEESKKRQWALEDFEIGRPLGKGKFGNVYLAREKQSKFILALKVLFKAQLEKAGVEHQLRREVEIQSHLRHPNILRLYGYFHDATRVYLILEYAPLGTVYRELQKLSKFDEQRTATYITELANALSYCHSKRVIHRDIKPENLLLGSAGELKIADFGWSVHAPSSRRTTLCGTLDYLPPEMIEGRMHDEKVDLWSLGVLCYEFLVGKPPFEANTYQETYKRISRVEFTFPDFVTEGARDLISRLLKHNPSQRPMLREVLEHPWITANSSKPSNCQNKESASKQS

[5] = molecular target: Cyclin-dependent kinase 1 (Homo sapiens) (UniProt P06493); assay: Inhibition of CDK1 (unknown origin)
[6] = molecular target: T2, Dual specificity protein kinase TTK (Homo sapiens) (UniProt P33981); assay: Inhibition of TTK (unknown origin)
T2 sequence (whole entry): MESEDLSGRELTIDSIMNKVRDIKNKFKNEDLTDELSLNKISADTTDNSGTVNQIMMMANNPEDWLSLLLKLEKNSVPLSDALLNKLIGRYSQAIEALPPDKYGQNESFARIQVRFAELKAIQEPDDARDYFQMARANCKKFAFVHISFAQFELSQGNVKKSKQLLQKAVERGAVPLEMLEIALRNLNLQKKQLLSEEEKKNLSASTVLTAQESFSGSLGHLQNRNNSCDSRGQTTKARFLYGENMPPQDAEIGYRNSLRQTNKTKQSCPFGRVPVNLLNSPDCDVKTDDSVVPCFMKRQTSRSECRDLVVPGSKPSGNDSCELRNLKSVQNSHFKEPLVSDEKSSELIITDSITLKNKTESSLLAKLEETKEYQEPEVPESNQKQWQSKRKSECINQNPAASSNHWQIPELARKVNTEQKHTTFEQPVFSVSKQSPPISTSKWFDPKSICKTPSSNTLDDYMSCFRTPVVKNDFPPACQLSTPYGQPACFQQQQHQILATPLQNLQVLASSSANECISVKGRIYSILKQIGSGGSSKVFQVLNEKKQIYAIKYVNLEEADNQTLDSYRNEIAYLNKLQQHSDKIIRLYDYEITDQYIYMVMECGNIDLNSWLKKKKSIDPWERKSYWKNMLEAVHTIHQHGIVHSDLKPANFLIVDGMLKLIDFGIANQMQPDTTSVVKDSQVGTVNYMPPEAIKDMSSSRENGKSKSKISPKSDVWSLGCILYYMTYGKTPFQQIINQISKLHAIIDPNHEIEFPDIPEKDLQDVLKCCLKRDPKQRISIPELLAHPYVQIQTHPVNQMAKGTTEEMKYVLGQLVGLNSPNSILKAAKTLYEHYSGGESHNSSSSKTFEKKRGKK

[7] = molecular target: Serine/threonine-protein kinase pim-2 (Homo sapiens) (UniProt Q9P1W9); assay: Inhibition of PIM2 (unknown origin)
[8] = molecular target: Serine/threonine-protein kinase NIM1 (Homo sapiens) (UniProt Q8IY84); assay: Inhibition of NIM1 (unknown origin)
MCF7 [9] = assay: Cell cycle arrest in human MCF7 cells assessed as accumulation at S phase at 10 uM after 24 hrs by propidium iodide staining-based flow cytometric analysis (reference value: 34.1%); assay type: functional
Procedure, shortened: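 MCF-7 cells in DMEM with 10% FBS and penicillin/streptomycin at 37 °C, 5% CO2. Asynchronous cells were treated 24 h, PBS-washed, trypsinized and quenched with 0.1% trypsin inhibitor. Staining used 5× citrate/IGEPAL/spermine/Tris buffer (pH 7.6) with 50 μg/mL propidium iodide. DNA content was read by 488 nm flow cytometry and cell-cycle phases modelled.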

K562 = assay: Cell cycle arrest in human K562 cells assessed as accumulation at G1 phase at 10 uM after 24 hrs by propidium iodide staining-based flow cytometric analysis (reference value: 34.6%); assay type: functional

Sequence of Serine/threonine-protein kinase pim-2 (Homo sapiens) (Q9P1W9 whole entry, looked up): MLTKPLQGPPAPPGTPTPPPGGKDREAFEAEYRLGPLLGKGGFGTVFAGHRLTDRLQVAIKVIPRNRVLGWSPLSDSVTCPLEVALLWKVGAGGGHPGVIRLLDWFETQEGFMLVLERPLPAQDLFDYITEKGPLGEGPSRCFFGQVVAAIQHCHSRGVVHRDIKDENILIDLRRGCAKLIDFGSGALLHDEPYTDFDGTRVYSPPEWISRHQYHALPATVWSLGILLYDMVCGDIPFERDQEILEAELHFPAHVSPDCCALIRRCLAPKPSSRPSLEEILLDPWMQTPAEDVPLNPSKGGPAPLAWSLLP
Sequence of Serine/threonine-protein kinase Nek4 (Homo sapiens) (P51957 whole entry, looked up): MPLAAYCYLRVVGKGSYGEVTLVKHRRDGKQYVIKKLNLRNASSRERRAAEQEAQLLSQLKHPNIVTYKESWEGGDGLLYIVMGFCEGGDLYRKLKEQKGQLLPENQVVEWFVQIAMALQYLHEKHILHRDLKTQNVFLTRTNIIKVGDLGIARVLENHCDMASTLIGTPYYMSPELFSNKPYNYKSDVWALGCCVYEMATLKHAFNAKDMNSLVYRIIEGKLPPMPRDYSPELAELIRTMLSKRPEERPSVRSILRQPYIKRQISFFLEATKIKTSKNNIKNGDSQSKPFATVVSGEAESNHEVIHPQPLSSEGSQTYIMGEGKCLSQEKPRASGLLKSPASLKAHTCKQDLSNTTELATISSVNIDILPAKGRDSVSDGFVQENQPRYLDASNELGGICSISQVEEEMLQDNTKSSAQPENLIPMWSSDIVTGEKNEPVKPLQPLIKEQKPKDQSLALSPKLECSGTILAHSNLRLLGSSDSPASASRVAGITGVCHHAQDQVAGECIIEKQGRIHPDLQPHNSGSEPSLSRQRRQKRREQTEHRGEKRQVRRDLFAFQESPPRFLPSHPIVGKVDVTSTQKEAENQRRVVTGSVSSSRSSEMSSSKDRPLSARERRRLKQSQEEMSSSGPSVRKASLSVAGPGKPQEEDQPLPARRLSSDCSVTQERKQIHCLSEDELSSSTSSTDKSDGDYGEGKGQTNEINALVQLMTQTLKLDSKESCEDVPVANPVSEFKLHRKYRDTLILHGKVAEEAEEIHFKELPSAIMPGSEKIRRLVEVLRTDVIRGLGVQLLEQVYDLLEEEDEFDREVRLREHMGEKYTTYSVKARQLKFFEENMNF
Sequence of Cyclin-dependent kinase 1 (Homo sapiens) (P06493 whole entry, looked up): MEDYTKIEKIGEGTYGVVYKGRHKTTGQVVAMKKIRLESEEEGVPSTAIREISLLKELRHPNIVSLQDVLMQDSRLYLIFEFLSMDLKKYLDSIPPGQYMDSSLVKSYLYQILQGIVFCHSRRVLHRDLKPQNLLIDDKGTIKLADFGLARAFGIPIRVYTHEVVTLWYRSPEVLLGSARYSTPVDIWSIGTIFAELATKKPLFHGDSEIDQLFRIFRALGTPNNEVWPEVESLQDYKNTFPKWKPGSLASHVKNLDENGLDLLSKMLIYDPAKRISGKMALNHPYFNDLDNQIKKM
Sequence of Serine/threonine-protein kinase NIM1 (Homo sapiens) (Q8IY84 whole entry): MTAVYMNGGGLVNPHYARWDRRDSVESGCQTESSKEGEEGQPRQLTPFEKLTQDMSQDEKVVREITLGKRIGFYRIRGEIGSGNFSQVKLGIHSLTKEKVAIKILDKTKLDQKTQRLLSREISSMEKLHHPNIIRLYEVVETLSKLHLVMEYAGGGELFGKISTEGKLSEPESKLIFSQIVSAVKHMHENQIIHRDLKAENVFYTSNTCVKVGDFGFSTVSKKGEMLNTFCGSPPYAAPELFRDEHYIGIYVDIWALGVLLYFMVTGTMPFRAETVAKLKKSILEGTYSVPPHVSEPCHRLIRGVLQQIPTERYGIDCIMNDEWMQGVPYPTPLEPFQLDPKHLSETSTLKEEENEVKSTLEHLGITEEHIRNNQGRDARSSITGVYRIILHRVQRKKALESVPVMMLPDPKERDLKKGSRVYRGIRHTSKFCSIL

CCCCCc1cc2nn(-c3ccccc3)cc2cn1
inhibition [1]: inactive | Activity (MCF7 [2]): Dose-dependent effect | Activity (MCF7 [3]): Active | inhibition [4]: inactive | inhibition [5]: inactive | inhibition [6]: inactive | inhibition [7]: inactive | inhibition [8]: inactive | Activity (MCF7 [9]): 26.3% | Activity (K562): 14.8%
